Residues, ends and D or L forms follow the SMILES beside them. *: point of attachment. Cbz = O=C(OCc1ccccc1)*; Boc = CC(C)(C)OC(=O)*; OBn = c1ccc(CO*)cc1; OtBu = CC(C)(C)O*
Assays:
primary MM cells = experiment: Cell viability of primary MM cells; format: cell-based, human; conditions: 48 h; for Cytotoxic effects in primary MM samples, Btz-resistant versus PI-naïve: 10 μM, nine samples, Figure 5B,C
How it was run: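 Bone-marrow aspirates from patients; CD138+ plasma cells isolated by positive bead selection, purity checked by flow cytometry. Donors were six Btz/Cfz-naïve and eight relapsed on Btz. Plated 20 000 cells/well in IMDM with 10% FBS. Exposed to test compound (50 nM or 10 μM) for 48 h. Percentage viable cells measured by CellTiter-Glo luminescence.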

β5 subunit = conditions: cited from earlier work
β1i subunit = conditions: cited from earlier work
H727 cells = experiment: Cell viability assay; format: cell-based
[1] = test system: Cfz-resistant RPMI8226 cells; experiment: Cell viability assay; format: cell-based, human
How it was run: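 Resistant RPMI8226 subline derived by stepwise Cfz exposure up to 80 nM over ~6 months, kept in 80 nM, then grown Cfz-free ~1 week before assay. Parental and resistant cells in RPMI1640/10% FBS, plated 10 000/well; compounds added 24 h after plating. MTS read after 72 h. IC50 by nonlinear regression; triplicates, or three independent experiments for the reference.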

[2] = molecular target: β1i/LMP2 of human 20S immunoproteasome (Homo sapiens, UniProt P28065); experiment: Enzyme kinetics assay, β1i/LMP2 activity of purified human 20S immunoproteasome; format: biochemical; conditions: 20S purified immunoproteasome, Figure 7
How it was run: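 Purified human 20S immunoproteasome in pH 8.0 Tris-HCl buffer (0.5 mM EDTA, 0.035% SDS), incubated 1 h with graded inhibitor concentrations. LMP2 activity measured with Ac-PAL-AMC (100 μM final) by AMC fluorescence (360/460 nm) every minute for 1 h. Linear-regression initial rates normalized to vehicle control; IC50 by nonlinear fit.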

[3] = In vitro metabolic stability in rat liver homogenates; format: in vitro ADME; conditions: 1 μM, 5, 10 and 20 min, 37 °C, Figure 8B
How it was run: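 Livers from 8-week-old male Sprague-Dawley rats, PBS-washed and homogenized in five-fold volume PBS (pH 7.4) per gram. Homogenate prewarmed to 37 °C, spiked to 1 μM final, n = 3. Samples taken at 0, 5, 10 and 20 min, quenched in four-fold ice-cold acetonitrile with 0.5 μM chlorpropamide internal standard. Remaining drug quantified by LC-MS/MS (positive-ion SRM).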

[4] = test system: proteasome chymotrypsin-like (CT-L, β5/β5i) activity; format: biochemical, human; conditions: RPMI8226 cell lysate, Figure 7
How it was run: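 RPMI 8226 lysate in 20 mM Tris-HCl, 0.5 mM EDTA, 0.035% SDS, pH 8.0, preincubated 1 h with a range of inhibitor concentrations. Suc-LLVY-AMC added at 100 μM final. AMC fluorescence (ex 360/em 460 nm) read each minute for 1 h. Initial slopes normalized to vehicle wells; IC50 from nonlinear regression.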

[5] = in vivo; cited from earlier work
[6] = 72-h IC50 values, H727 versus H23, Figure 3B

## CCCCCCC(=O)N[C@@H](C)C(=O)N[C@@H](CC(C)C)C(=O)[C@@]1(CO[Si](C)(C)C(C)(C)C)CO1 [UK101]
Primary MM cells
  Cytotoxic effects in primary MM samples, Btz-resistant versus PI-naïve: similar
β5 subunit
  Inhibition of β5 subunit (CT-L activity), concentration range: micromolar concentration ranges
β1i subunit
  Inhibition of β1i subunit, concentration range: nanomolar concentration ranges

## CC(=O)N[C@@H](CSC(=O)[C@]1([C@@H](O)C(C)C)NC(=O)[C@H](C)[C@@H]1O)C(=O)O [lactacystin]
H727 cells; [6]
  Cytotoxicity in H727 cells compared with H23 cells: not as effective in H727 cells as in H23 cells

## CCCCCCC(=O)N[C@@H](C)C(=O)N[C@@H](CC(C)C)C(=O)[C@@]1(CO)CO1 [Compound 5, N-((S)-1-((S)-1-((R)-2-(Hydroxymethyl)oxiran-2-yl)-4-methyl-1-oxopentan-2-ylamino)-1-oxopropan-2-yl)heptanamide]
H727 cells; H23, H727 and Cfz-resistant RPMI8226 cells, MTS, Figure 6B
  Cytotoxic activity in cancer cell lines relative to UK101: considerably improved the cytotoxic activity

## CC(C)C[C@H](NC(=O)[C@H](Cc1ccccc1)NC(=O)c1cnccn1)B(O)O [Btz, bortezomib]
H727 cells; human, 72 h
  Cytotoxicity in H727 cells compared with H23 cells: comparable cytotoxicity in H727 and H23 cells

## CCCCCCC(=O)N[C@@H](CO)C(=O)N[C@@H](CC(C)C)C(=O)[C@@]1(COCOCCOC)CO1 [UK102]
Primary MM cells
  Cytotoxic effects in primary MM samples, Btz-resistant versus PI-naïve: similar

## CC(C)C[C@H](NC(=O)[C@H](CCc1ccccc1)NC(=O)CN1CCOCC1)C(=O)N[C@@H](Cc1ccccc1)C(=O)N[C@@H](CC(C)C)C(=O)[C@@]1(CO)CO1 [Compound 9, (S)-N-((S)-1-((S)-1-((R)-2-(Hydroxymethyl)oxiran-2-yl)-4-methyl-1-oxopentan-2-ylamino)-1-oxo-3-phenylpropan-2-yl)-4-methyl-2-((S)-2-(2-morpholinoacetamido)-4-phenylbutanamido)-pentanamide]
[1]; Cfz-resistant RPMI8226 cells, Figure 7
  Improvement in potency as compared to Cfz: almost three-fold improvement in potency
[2]
  IC50 against β1i activity compared with Cfz: IC50 values similar to that of Cfz
[3]
  Metabolic stability compared with Cfz: more stable than Cfz
[4]
  IC50 against CT-L (β5/β5i) activity compared with Cfz: IC50 values similar to that of Cfz

## CC(C)(C)OC(=O)N[C@@H](CC(=O)OCc1ccccc1)C(=O)N[C@@H](CCCCNC(=O)OCc1ccccc1)C(=O)OC(C)(C)C [reversin 121] (Boc-Asp(OBn)-Lys(Cbz)-OtBu)
[1]; Cfz-resistant RPMI8226, Supporting Information S2
  Restoration of Cfz sensitivity by P-gp inhibitor: almost completely restored Cfz sensitivity

## CC(C)C[C@H](NC(=O)[C@H](CCc1ccccc1)NC(=O)CN1CCOCC1)C(=O)N[C@@H](Cc1ccccc1)C(=O)N[C@@H](CC(C)C)C(=O)[C@@]1(COS(C)(=O)=O)CO1 [Compound 12, ((S)-2-((4S,7S,10S,13S)-10-Benzyl-7-isobutyl-15-methyl-1-morpholino-2,5,8, 11-tetraoxo-4-phenethyl-3,6,9, 12-tetraazahexadecanecarbonyl)oxiran-2-yl)methylmethane-sulfonate]
[2]
  IC50 against β1i activity compared with Cfz: IC50 values similar to that of Cfz
[4]
  IC50 against CT-L (β5/β5i) activity compared with Cfz: IC50 values similar to that of Cfz
H727 cells; Cfz-resistant H727 cells, Figure 7
  Potency against H727 cells compared with Cfz: less potent than Cfz

## CC(C)C[C@H](NC(=O)[C@H](CCc1ccccc1)NC(=O)CN1CCOCC1)C(=O)N[C@@H](Cc1ccccc1)C(=O)N[C@@H](CC(C)C)C(=O)[C@@]1(C)CO1 [Cfz, carfilzomib]
[1]; versus parental RPMI8226, 72 h MTS, Figure 4A
  Increase in IC50 values in Cfz-resistant RPMI8226 cells: greater than 35 fold
[5]
  Plasma half-lives: less than 1 h
Primary MM cells; 50 nM, 14 donors, Figure 5A
  Sensitivity of primary MM samples, Btz-relapsed versus PI-naïve patients: tended to be less responsive to Cfz

## CC(C)C[C@@H](C=O)NC(=O)[C@H](CC(C)C)NC(=O)[C@H](CC(C)C)NC(=O)OCc1ccccc1 [MG-132] (Cbz-Leu-Leu-Leu-aldehyde)
H727 cells; [6]
  Cytotoxicity in H727 cells compared with H23 cells: comparable cytotoxicity in H727 and H23 cells

Source: publication PMC7675178 (Journal of medicinal chemistry, 2019)
